Source: ChEMBL document CHEMBL4428079, “Modulation of Backbone Flexibility for Effective Dissociation of Antibacterial and Hemolytic Activity in Cyclic Peptides” (ACS Med Chem Lett, 2016)
In brackets after ≈: the same amount, converted by molar mass. Activity calls are given as the source filed them. The rule behind the calls is not given here. Bridge positions count the residues as written; N and C are the ends. Square brackets hold non-standard residues; d marks the D form. Peptide text beside a SMILES is read from it. Bip = N[C@@H](Cc1ccc(-c2ccccc2)cc1)C(=O)O; 2Nal = N[C@@H](Cc1ccc2ccccc2c1)C(=O)O; Dab = NCC[C@H](N)C(=O)O; AEEA = NCCOCCOCC(=O)O; Aoc = NCCCCCCCC(=O)O; Ahx = NCCCCCC(=O)O; AEA = NCCOCC(=O)O; GABA = NCCCC(=O)O

Columns and labels:
Acinetobacter baumannii = experiment: Antimicrobial activity against multiple drug resistant-Acinetobacter baumannii ATCC BAA-1605 after 18 hrs by tube microdilution method; format: functional; conditions: ATCC BAA-1605, 18 h
Staphylococcus aureus [1] = experiment: Antimicrobial activity against methicillin-resistant Staphylococcus aureus ATCC 33591 after 18 hrs by tube microdilution method; format: functional; conditions: ATCC 33591, 18 h
Enterococcus faecium = experiment: Antimicrobial activity against vancomycin-resistant Enterococcus faecium ATCC 700221 after 18 hrs by tube microdilution method; format: functional; conditions: ATCC 700221, 18 h
Erythrocyte = experiment: Hemolytic activity in human RBC after 1 hr by microplate reader method; format: ADME, cell-based
Escherichia coli = experiment: Antimicrobial activity against Escherichia coli ATCC 25922 after 18 hrs by tube microdilution method; format: functional; conditions: ATCC 25922, 18 h
Klebsiella pneumoniae = experiment: Antimicrobial activity against multiple drug resistant-Klebsiella pneumoniae ATCC 700603 after 18 hrs by tube microdilution method; format: functional; conditions: Klebsiella pneumoniae, 700603, 18 h
Lipid bilayer [2] = experiment: Binding affinity to DOPE/DOPG large unilamellar vesicles in 3:1 ratio assessed as exciton split measured at 225 nanometer in NaHCO3 buffer
Pseudomonas aeruginosa = experiment: Antimicrobial activity against Pseudomonas aeruginosa ATCC 27853 after 18 hrs by tube microdilution method; format: functional; conditions: ATCC 27853, 18 h
Lipid bilayer [3] = experiment: Membrane permeabilization in DOPC/POPG large unilamellar vesicles in 3:1 ratio assessed as sulforhodamine B release at 16 to 64 uM by fluorescence assay
Method in brief: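 Sulforhodamine B was entrapped at self-quenching concentration in LUVs of DOPC/POPG at 3:1. PE lipids were excluded, and palmitoyl replaced one oleyl chain for vesicle stability. Peptide was added at 16, 32 or 64 μM, and marker release was followed over time as fluorescence recovery on dye release and dilution.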

Staphylococcus aureus [4] = experiment: Bactericidal activity against Staphylococcus aureus ATCC 29213 assessed as reduction in bacterial burden at 32 uM measured up to 30 mins by time kill kinetic study; format: functional
Method in brief: (§1)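 Time-course kill assay against S. aureus ATCC 29213 with peptide at 32 μM. Viable cell count was followed over time as colony counts, with a final sampling at 24 h.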

Staphylococcus aureus [5] = experiment: Bactericidal activity against Staphylococcus aureus ATCC 29213 assessed as reduction in bacterial burden at 32 uM after 24 hrs by time kill kinetic study; format: functional, organism-based; method in brief: as §1
Staphylococcus aureus [6] = experiment: Bactericidal activity against Staphylococcus aureus ATCC 29213 assessed as reduction in bacterial burden at 32 uM measured up to 3.5 hrs by time kill kinetic study; format: functional; method in brief: as §1

SMILES | MIC (Acinetobacter baumannii) [µM] | MIC (Staphylococcus aureus [1]) [µM] | MIC (Enterococcus faecium) [µM] | EC50 (Erythrocyte) [µM] | MIC (Escherichia coli) [µM] | MIC (Klebsiella pneumoniae) [µM] | Activity (Lipid bilayer [2]) | MIC (Pseudomonas aeruginosa) [µM] | Activity (Lipid bilayer [3]) | LCK (Staphylococcus aureus [4]) | Activity (Staphylococcus aureus [5]) | LCK (Staphylococcus aureus [6])
NCCCC[C@@H]1NC(=O)[C@H](Cc2ccc3ccccc3c2)NC(=O)COCCNC(=O)[C@H](Cc2ccc(-c3ccccc3)cc2)NC(=O)[C@H](CCCCN)NC(=O)[C@H](CCCCN)NC(=O)[C@H](Cc2ccc3ccccc3c2)NC(=O)[C@H](CCCCN)NC(=O)[C@H](CC(N)=O)NC1=O (cyclo([2Nal]KK[Bip][AEA][2Nal]KNK)) | 32 (≈ 43.1 µg/mL) | 16 (≈ 21.5 µg/mL) | 4 (≈ 5.38 µg/mL) | > 300 | 32 (≈ 43.1 µg/mL) | 64 (≈ 86.1 µg/mL) | Active | 32 (≈ 43.1 µg/mL) | – | – | – | –
NCCCC[C@@H]1NC(=O)[C@H](CCCCN)NC(=O)[C@H](Cc2ccc3ccccc3c2)NC(=O)[C@H](CCCCN)NC(=O)[C@H](CC(N)=O)NC(=O)[C@H](CCCCN)NC(=O)[C@H](Cc2ccc3ccccc3c2)NC(=O)[C@@H](N)CCCCNC(=O)[C@H](Cc2ccc(-c3ccccc3)cc2)NC1=O (H-K[2Nal]KNK[2Nal]KK[Bip]; lactam 1-C) | > 64 | 16 (≈ 22 µg/mL) | 2 (≈ 2.75 µg/mL) | > 300 | 32 (≈ 43.9 µg/mL) | 64 (≈ 87.9 µg/mL) | Active | 16 (≈ 22 µg/mL) | – | – | – | –
NCCCC[C@@H]1NC(=O)[C@H](Cc2ccc3ccccc3c2)NC(=O)CCCCCCCNC(=O)[C@H](Cc2ccc(-c3ccccc3)cc2)NC(=O)[C@H](CCCCN)NC(=O)[C@H](CCCCN)NC(=O)[C@H](Cc2ccc3ccccc3c2)NC(=O)[C@H](CCCCN)NC(=O)[C@H](CC(N)=O)NC1=O (cyclo([2Nal]KK[Bip][Aoc][2Nal]KNK)) | 16 (≈ 22.2 µg/mL) | 4 (≈ 5.54 µg/mL) | 2 (≈ 2.77 µg/mL) | 12 | 16 (≈ 22.2 µg/mL) | 16 (≈ 22.2 µg/mL) | Active | 16 (≈ 22.2 µg/mL) | Active | – | – | –
NCCCC[C@@H]1NC(=O)[C@H](Cc2ccc3ccccc3c2)NC(=O)CCCNC(=O)[C@H](Cc2ccc(-c3ccccc3)cc2)NC(=O)[C@H](CCCCN)NC(=O)[C@H](CCCCN)NC(=O)[C@H](Cc2ccc3ccccc3c2)NC(=O)[C@H](CCCCN)NC(=O)[C@H](CC(N)=O)NC1=O (cyclo([2Nal]KK[Bip][GABA][2Nal]KNK)) | 32 (≈ 42.5 µg/mL) | 16 (≈ 21.3 µg/mL) | 4 (≈ 5.32 µg/mL) | 155 | 32 (≈ 42.5 µg/mL) | 32 (≈ 42.5 µg/mL) | Active | 32 (≈ 42.5 µg/mL) | – | 3 | Active | –
NCCCC[C@@H]1NC(=O)[C@H](Cc2ccc3ccccc3c2)NC(=O)COCCOCCNC(=O)[C@H](Cc2ccc(-c3ccccc3)cc2)NC(=O)[C@H](CCCCN)NC(=O)[C@H](CCCCN)NC(=O)[C@H](Cc2ccc3ccccc3c2)NC(=O)[C@H](CCCCN)NC(=O)[C@H](CC(N)=O)NC1=O (cyclo(K[2Nal]KK[Bip][AEEA][2Nal]KN)) | 16 (≈ 22.2 µg/mL) | 16 (≈ 22.2 µg/mL) | 2 (≈ 2.78 µg/mL) | > 300 | 64 (≈ 88.9 µg/mL) | 64 (≈ 88.9 µg/mL) | inactive | 32 (≈ 44.5 µg/mL) | Active | – | – | –
NCCCC[C@@H]1NC(=O)[C@H](CCCCN)NC(=O)[C@H](Cc2ccc3ccccc3c2)NC(=O)[C@H](CCCCN)NC(=O)[C@H](CC(N)=O)NC(=O)[C@H](CCCCN)NC(=O)[C@H](Cc2ccc3ccccc3c2)NC(=O)[C@@H](N)CCNC(=O)[C@H](Cc2ccc(-c3ccccc3)cc2)NC1=O (H-[Dab][2Nal]KNK[2Nal]KK[Bip]; lactam 1-C) | > 64 | 16 (≈ 21.5 µg/mL) | 2 (≈ 2.69 µg/mL) | > 300 | 64 (≈ 86.1 µg/mL) | 64 (≈ 86.1 µg/mL) | Active | 32 (≈ 43 µg/mL) | – | – | Active | 3
NCCCC[C@@H]1NC(=O)[C@H](Cc2ccc3ccccc3c2)NC(=O)CCCCCCCCCNC(=O)[C@H](Cc2ccc(-c3ccccc3)cc2)NC(=O)[C@H](CCCCN)NC(=O)[C@H](CCCCN)NC(=O)[C@H](Cc2ccc3ccccc3c2)NC(=O)[C@H](CCCCN)NC(=O)[C@H](CC(N)=O)NC1=O | – | – | – | – | – | – | Active | – | – | – | – | –
NCCCC[C@@H]1NC(=O)[C@H](CCCCN)NC(=O)[C@H](Cc2ccc3ccccc3c2)NC(=O)[C@H](CCCCN)NC(=O)[C@@H](CC(N)=O)NC(=O)[C@H](CCCCN)NC(=O)[C@H](Cc2ccc3ccccc3c2)NC(=O)CCCCCCCCCNC(=O)[C@H](Cc2ccc(-c3ccccc3)cc2)NC1=O | 16 (≈ 22.6 µg/mL) | 16 (≈ 22.6 µg/mL) | 8 (≈ 11.3 µg/mL) | 5 | 16 (≈ 22.6 µg/mL) | > 64 | – | > 64 | – | – | – | –
NCCCC[C@@H]1NC(=O)[C@H](Cc2ccc3ccccc3c2)NC(=O)CCCCCNC(=O)[C@H](Cc2ccc(-c3ccccc3)cc2)NC(=O)[C@H](CCCCN)NC(=O)[C@H](CCCCN)NC(=O)[C@H](Cc2ccc3ccccc3c2)NC(=O)[C@H](CCCCN)NC(=O)[C@H](CC(N)=O)NC1=O (cyclo([2Nal]KK[Bip][Ahx][2Nal]KNK)) | 8 (≈ 10.9 µg/mL) | 8 (≈ 10.9 µg/mL) | 2 (≈ 2.72 µg/mL) | 18 | 16 (≈ 21.7 µg/mL) | 8 (≈ 10.9 µg/mL) | Active | 16 (≈ 21.7 µg/mL) | – | – | – | –
NCCCC[C@@H]1NC(=O)[C@H](Cc2ccc3ccccc3c2)NC(=O)CNC(=O)[C@H](Cc2ccc(-c3ccccc3)cc2)NC(=O)[C@H](CCCCN)NC(=O)[C@H](CCCCN)NC(=O)[C@H](Cc2ccc3ccccc3c2)NC(=O)[C@H](CCCCN)NC(=O)[C@H](CC(N)=O)NC1=O (cyclo([2Nal]KK[Bip]G[2Nal]KNK)) | 32 (≈ 41.7 µg/mL) | 8 (≈ 10.4 µg/mL) | 4 (≈ 5.21 µg/mL) | 45 | 32 (≈ 41.7 µg/mL) | 32 (≈ 41.7 µg/mL) | Active | 32 (≈ 41.7 µg/mL) | Active | – | Active | –
